# Bioassay records from PubChem.
# Rows were chosen to be rich in hits. Some 2.3% of all compounds tested hit in one or more screens of this group.
# RAM inhibit = inhibitors of the yeast RAM network, primary screen, dse1pr::URA3 reporter, 5-FOA selection | S. cerevisiae dse1pr::URA3 reporter, 5-FOA growth OD615, 2 d; analog-sensitive cbk1-as2 kinase mutant strain | inhibition, % at 50 µM | 190,000 tested, 1.8% active | AID 868, 2007;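 active = inhibition above a set limit, 3 SD over mean compound inhibition, cut at about 8.4% in these data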;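 also: 0% = DMSO-only wells with no growth and 100% = 10 µM 1-NA-PP1 full growth; inhibition rescues growth on 5-FOA so higher OD means more RAM inhibition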
# Arbovirus inh = antivirals against arbovirus infection, primary screen, cell-based, full library, 10K replicate subset | arbovirus infection cell-based antiviral screen | 200,000 tested, 0.37% active | inhibition, % at 10 µM; in the data active = inhibition above about 30%
# ABCB1 inh = ABCB1 efflux pump inhibitors, primary screen, cell-based, multiplex, flow cytometry, ABCG2 counter-screen; CCRF-Adr cells, JC-1 efflux; inhibition, % at 6.6 µM; AID 1326, 2008; ATP-dependent translocase ABCB1 (Homo sapiens), P08183; 190,000 tested, 0.067% active; in the data active = inhibition above about 40%;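 also: 0% = vehicle and 100% = reference inhibitor; higher value means more JC-1 retained so stronger ABCB1 efflux block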
# ABCG2 block = ABCG2 efflux pump inhibitors, primary screen, multiplex with ABCB1, IgMXP3 cells, flow cytometry; Broad substrate specificity ATP-binding cassette transporter ABCG2 (Homo sapiens), Q9UNQ0; JC-1 efflux; AID 1325, 2008; inhibition, % at 6.6 µM; 190,000 tested, 0.1% active;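 active = inhibition above 80%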;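 also: 0% = DMSO and 100% = nicardipine control wells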
#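 Test system: ABCG2 IgMXP3 and barcoded ABCB1 CCRF-Adr cell mix; Schedule: cells with compound and JC-1, 10 min at 25 °C, rotating, no wash; Technique: flow cytometry of retained JC-1 fluorescence; Measure: % inhibition of efflux relative to nicardipine and DMSO; Controls: nicardipine high and DMSO low controls.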
# RAM 5-FOA = 5-FOA growth of efflux-deficient control yeast, dose response, counter-screen for RAM network inhibitor project, S. cerevisiae, OD615. shares compounds with RAM inhibit. S. cerevisiae efflux-deficient reporter strain, 5-FOA growth OD615, 2 days. max inhibition, %. 1,200 tested, under 10 active. AID 1305, 2008; call rule not given here;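 also: plate controls were vehicle for no effect and reference inhibitor for full effect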
# * hit, by the source's call; . = no result given.
SMILES,RAM inhibit,Arbovirus inh,ABCB1 inh,ABCG2 block,RAM 5-FOA
CCOc1ccc(CC(=O)NNC(=S)Nc2ccccc2)cc1Br,0,5,-1,-4,.
COc1cc2c(cc1NC(=S)Nc1ccccc1C)oc1ccccc12,2,1,0,1,.
COC(=O)CCSCC(=O)N1N=C(c2ccc(Br)cc2)CC1c1cccc(OC)c1OC (stereo not drawn),13*,9,2,6,2
CC1CCCN(C(=O)COC(=O)c2n[nH]c3ccccc23)C1 (stereo not drawn),0,8,0,7,.
CCN(Cc1ccccc1)S(=O)(=O)c1ccc(S(=O)(=O)N(Cc2cccc(OC)c2)CC2CCCO2)cc1 (stereo not drawn),16*,-4,1,2,6
Cc1nn(Cc2ccccc2)c(Cl)c1C(=O)OCc1nnc(-c2ccccc2)o1,16*,-5,1,3,2
O=C(c1cc(-c2cccnc2)nc2ccc(Br)cc12)N1CCN(c2ncccn2)CC1,2,22,3,5,.
Cc1ccc(-n2c(SCC(=O)Nc3cccc(S(=O)(=O)NC4=NCCCCC4)c3)nc3ccccc3c2=O)cc1C,12*,-11,7,10,2
O=C(C1CC1)N(Cc1ccco1)c1nc(-c2ccccc2)cs1,12*,2,0,5,3
COc1cc2c(cc1OC)C(C(=O)N1CCOCC1)C(c1cccs1)N(C)C2=O (stereo not drawn),3,-5,0,0,.
COc1ccc(CCNC(=O)/C(C#N)=C/c2cccc(OCc3ccccc3)c2)cc1OC,14*,-10,2,21,2
Cc1ccc(C2=NN(Cc3nnc(-c4ccccc4)o3)C(=O)SC2)cc1,12*,1,1,1,3
CCCCCCn1c(=O)c(C(=O)N/N=C/c2cccc(F)c2)c(O)c2ccccc21,16*,-10,0,-1,5
CSc1nsc(SCC(=O)Nc2ccc3c(c2)OCCO3)n1,1,-4,0,48,.
CSc1ccc(/C=C/C(=O)c2ccc(NC(=O)Cc3ccccc3)cc2)cc1,14*,-4,-1,-2,6
CC(=O)Nc1cccc(Oc2ncnc3scc(-c4ccccc4)c23)c1,-1,45*,1,2,.
CCC(=O)c1ccc(N2CCN(C(=O)c3ccc(F)cc3)CC2)c(F)c1,2,2,0,15,.
COc1ccc(C(=O)/C=C/Nc2ccc(S(=O)(=O)Nc3nc(C)cc(C)n3)cc2)cc1OC,4,-17,0,0,.
O=C(Cn1nnc(-c2ccccc2-n2cnnn2)n1)c1ccccc1,2,4,0,-1,.
CCc1ccc(NC(=O)Cn2c(SC)nc3ccccc32)cc1,21*,12,0,0,3
CCNC(=O)CSc1nnc(-c2ccccc2Br)n1-c1cccc(C(F)(F)F)c1,12*,-4,1,22,16
C=C(C)CNC(=S)N/N=C/C1=CCC2CC1C2(C)C (stereo not drawn),7,16,0,3,.
O=C(CCn1c(=O)sc2ccccc21)NCCCn1ccnc1,1,30*,0,0,.
Cc1cc(Br)ccc1OCC(=O)N1CCCCCC1,21*,0,0,1,1
Cc1ccc(S(=O)(=O)NCc2ccc3c(c2)cc(C)n3C)cc1,12*,1,0,0,3
SMILES,RAM inhibit,Arbovirus inh,ABCB1 inh,ABCG2 block,RAM 5-FOA
COc1cccc(NC(=O)c2cc(C(=O)Nc3cccc(OC)c3)n(C)n2)c1,11*,-9,0,1,.
N#Cc1ccc(OCc2nnc(SCC(=O)c3ccccc3)n2-c2ccccc2)cc1,1,-1,3,6,.
CCCCN(C(=O)c1cccc2c(=O)c(C)c(-c3ccccc3)oc12)c1ccccc1,16*,-31,3,1,2
CCOC(=O)N1CCN(C(=O)c2ccc(Cl)c(S(=O)(=O)N3CCOCC3)c2)CC1,-1,8,0,0,.
O=C(NC1CCCCC1)N1CCCC(c2nc(-c3ccc(S(=O)(=O)N4CCCC4)cc3)no2)C1 (stereo not drawn),2,-17,2,6,.
O=C(c1cccc(Cl)c1)N1CCn2c1nc1ccccc12,2,-1,0,2,.
